Data: ChEMBL document CHEMBL1154645, “Aza-peptidyl Michael acceptor and epoxide inhibitors--potent and selective inhibitors of Schistosoma mansoni and Ixodes ricinus legumains (asparaginyl endopeptidases)” (J Med Chem, 2009)

What was measured:
[1] = Inhibition of Schistosoma mansoni asparaginyl endopeptidase
Summary of the method: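 Recombinant S. mansoni legumain zymogen expressed in Pichia pastoris and activated before use. Assay buffer was 0.1 M citrate-phosphate with 4 mM DTT at pH 6.8, with under 1% DMSO. The substrate was Cbz-Ala-Ala-[…]-AMC at a final 10 μM, and activity was read as AMC release.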

Legumain-like protease = target: T1, Legumain-like protease (Ixodes ricinus, UniProt Q6PRC7); assay: Inhibition of Ixodes ricinus asparaginyl endopeptidases
T1 sequence (Q6PRC7 whole entry): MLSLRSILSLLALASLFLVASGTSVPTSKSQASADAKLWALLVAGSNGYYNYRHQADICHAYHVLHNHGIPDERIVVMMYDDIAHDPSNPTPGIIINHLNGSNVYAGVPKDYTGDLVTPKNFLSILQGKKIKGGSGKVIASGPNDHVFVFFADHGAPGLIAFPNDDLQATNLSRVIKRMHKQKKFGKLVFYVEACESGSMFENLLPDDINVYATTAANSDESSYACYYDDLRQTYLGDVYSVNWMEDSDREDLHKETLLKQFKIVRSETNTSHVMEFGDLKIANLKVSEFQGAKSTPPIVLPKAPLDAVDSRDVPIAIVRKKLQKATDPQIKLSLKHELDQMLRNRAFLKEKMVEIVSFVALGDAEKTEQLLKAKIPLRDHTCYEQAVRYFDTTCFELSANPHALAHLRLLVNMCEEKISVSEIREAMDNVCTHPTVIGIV
Summary of the method: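 Recombinant I. ricinus legumain zymogen expressed in Pichia pastoris, then activated. Substrate: Cbz-Ala-Ala-[…]-AMC at 10 μM final, with fluorogenic AMC release as the read-out.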

| SMILES | IC50 ([1]; read-out: IC50) [nM] | IC50 (Legumain-like protease; read-out: IC50) [nM] | IC50 [1] | IC50 (Legumain-like protease) |
| --- | --- | --- | --- | --- |
| C[C@H](NC(=O)[C@@H](C)NC(=O)N1CCCCC1)C(=O)NN(CC(N)=O)C(=O)/C=C/C(=O)NCCc1ccccc1 | 750 | 400 | – | – |
| C[C@H](NC(=O)[C@@H](C)NC(=O)N1CCNCC1)C(=O)NN(CC(N)=O)C(=O)/C=C/C(=O)OCc1ccccc1 | 250 | 13 | – | – |
| C[C@H](NC(=O)[C@H](C)NC(=O)N1CCOCC1)C(=O)NN(CC(N)=O)C(=O)OCc1ccccc1 | – | – | Not Active | Not Active |
| C[C@H](NC(=O)N1CCOCC1)C(=O)NN(CC(N)=O)C(=O)/C=C/C(=O)NCc1ccco1 | – | – | Not Active | Not Active |
| C=C/C=C(\C)CNC(=O)N(CC(N)=O)NC(=O)[C@H](C)NC(=O)N1CCN(C(=O)OCc2ccccc2)CC1 | – | – | Not Active | Not Active |
| C[C@H](NC(=O)[C@@H](C)NC(=O)N1CCNCC1)C(=O)NN(CC(N)=O)C(=O)/C=C/C(=O)N(C)Cc1cccc2ccccc12 | 40 | 3.8 | – | – |
| C[C@H](NC(=O)[C@@H](C)NC(=O)N1CCNCC1)C(=O)NN(CC(N)=O)C(=O)/C=C/C(=O)N(Cc1ccccc1)Cc1ccccc1 | 90 | 31 | – | – |
| C[C@H](NC(=O)[C@H](C)NC(=O)N1CCCCC1)C(=O)NN(CC(N)=O)C(=O)/C=C/C(=O)N(Cc1ccccc1)Cc1ccccc1 | 80 | 17 | – | – |
| C[C@H](NC(=O)[C@@H](C)NC(=O)N1CCN(C(=O)OC(C)(C)C)CC1)C(=O)NN(CC(N)=O)C(=O)/C=C/C(=O)OCc1ccccc1 | 45 | 7.5 | – | – |
| C[C@H](NC(=O)[C@@H](C)NC(=O)N1CCN(C(=O)OC(C)(C)C)CC1)C(=O)NN(CC(N)=O)C(=O)/C=C/C(=O)N(C)Cc1cccc2ccccc12 | 58 | 20 | – | – |
| CCOC(=O)/C=C/C(=O)N(CC(N)=O)NC(=O)[C@H](C)NC(=O)[C@@H](C)NC(=O)N1CCN(C(=O)OCc2ccccc2)CC1 | – | 0.14 | – | – |
| CC(C)[C@H](NC(=O)[C@@H](C)NC(=O)OCc1ccccc1)C(=O)NN(CC(N)=O)C(=O)/C=C/C(=O)NCc1cccc2ccccc12 | 1050 | 350 | – | – |
| CCOC(=O)/C=C/C(=O)N(CC(N)=O)NC(=O)[C@@H](NC(=O)[C@@H](C)NC(=O)OCc1ccccc1)C(C)C | 100 | 65 | – | – |
| C[C@H](NC(=O)N1CCN(C(=O)OCc2ccccc2)CC1)C(=O)NN(CC(N)=O)C(=O)/C=C/C(=O)N1CCc2ccccc2C1 | 750 | 800 | – | – |
| C[C@H](NC(=O)[C@@H](C)NC(=O)N1CCOCC1)C(=O)NN(CC(N)=O)C(=O)/C=C/C(=O)N(Cc1cccc2ccccc12)Cc1cccc2ccccc12 | 45 | 3.3 | – | – |
| C[C@H](NC(=O)N1CCN(C(=O)OCc2ccccc2)CC1)C(=O)NN(CC(N)=O)C(=O)/C=C/C(=O)N1CCCc2ccccc21 | 750 | 850 | – | – |
| C[C@H](NC(=O)N1CCOCC1)C(=O)NN(CC(N)=O)C(=O)/C=C/C(=O)NC1CC1 | – | – | Not Active | Not Active |
| C[C@H](NC(=O)N1CCOCC1)C(=O)NN(CC(N)=O)C(=O)Nc1cccc2ccccc12 | – | – | Not Active | Not Active |
| C[C@H](NC(=O)N1CCOCC1)C(=O)NN(CC(N)=O)C(=O)/C=C/C(=O)N1CCc2ccccc2C1 | 750 | 600 | – | – |
| CCOC(=O)/C=C/C(=O)N(CC(N)=O)NC(=O)[C@H](C)NC(=O)[C@@H](C)NC(=O)N1CCCCC1 | 80 | 15 | – | – |
| C[C@H](NC(=O)N1CCOCC1)C(=O)NN(CC(N)=O)C(=O)CCc1ccccc1 | – | – | Not Active | Not Active |
| C[C@H](NC(=O)[C@@H](C)NC(=O)N1CCN(C(=O)OC(C)(C)C)CC1)C(=O)NN(CC(N)=O)C(=O)/C=C/C(=O)N(Cc1ccccc1)Cc1ccccc1 | 45 | 30 | – | – |
| CCOC(=O)/C=C/C(=O)N(CC(N)=O)NC(=O)OC(C)(C)C | > 2000 | 750 | – | – |
| CCOC(=O)/C=C/C(=O)N(CC(N)=O)NC(=O)[C@H](C)NC(=O)[C@@H](C)NC(=O)N1CCN(C(=O)OC(C)(C)C)CC1 | 80 | 8.5 | – | – |
| CC(C)(C)OC(=O)NN(CC(N)=O)C(=O)/C=C/C(=O)NCC1CCCCC1 | – | – | Not Active | Not Active |

| SMILES | IC50 ([1]; read-out: IC50) [nM] | IC50 (Legumain-like protease; read-out: IC50) [nM] | IC50 [1] | IC50 (Legumain-like protease) |
| --- | --- | --- | --- | --- |
| C[C@H](NC(=O)N1CCOCC1)C(=O)NN(CC(N)=O)C(=O)/C=C/C(=O)NCCCc1ccccc1 | > 2000 | – | – | Not Active |
| CC(C)(C)OC(=O)NN(CC(N)=O)C(=O)/C=C/C(=O)NCCCc1ccccc1 | – | – | Not Active | Not Active |
| CCOC(=O)/C=C/C(=O)N(CC(N)=O)NC(=O)[C@@H](NC(=O)[C@@H](C)NC(=O)OCc1ccccc1)[C@@H](C)CC | 280 | 0.52 | – | – |
| C[C@H](NC(=O)N1CCCCC1)C(=O)NN(CC(N)=O)C(=O)Nc1ccccc1Oc1ccccc1 | – | – | Not Active | Not Active |
| C[C@H](NC(=O)[C@@H](C)NC(=O)N1CCOCC1)C(=O)NN(CC(N)=O)C(=O)/C=C/C(=O)N1CCc2ccccc2C1 | 103 | 65 | – | – |
| C[C@H](NC(=O)N1CCCCC1)C(=O)NN(CC(N)=O)C(=O)/C=C/C(=O)N1CCc2ccccc2C1 | 600 | 150 | – | – |
| CCOC(=O)/C=C/C(=O)N(CC(N)=O)NC(=O)[C@H](C)NC(=O)[C@@H](C)NC(=O)N1CCNCC1 | 300 | 8.5 | – | – |
| CCOC(=O)/C=C/C(=O)N(CC(N)=O)NC(=O)[C@H](C)NC(=O)[C@@H](C)NC(=O)N1CCOCC1 | 101 | 0.23 | – | – |
| C[C@H](NC(=O)[C@@H](C)NC(=O)N1CCN(C(=O)OCc2ccccc2)CC1)C(=O)NN(CC(N)=O)C(=O)/C=C/C(=O)N(C)Cc1cccc2ccccc12 | 70 | 0.35 | – | – |
| C[C@H](NC(=O)[C@@H](C)NC(=O)N1CCN(C(=O)OCc2ccccc2)CC1)C(=O)NN(CC(N)=O)C(=O)/C=C/C(=O)N(Cc1cccc2ccccc12)Cc1cccc2ccccc12 | 50 | 0.37 | – | – |
| CC(C)[C@H](NC(=O)[C@@H](C)NC(=O)OCc1ccccc1)C(=O)NN(CC(N)=O)C(=O)/C=C/C(=O)N1CCCc2ccccc21 | 138 | 13 | – | – |
| COc1ccc(CNC(=O)/C=C/C(=O)N(CC(N)=O)NC(=O)[C@H](C)NC(=O)N2CCOCC2)cc1OC | > 2000 | > 2000 | – | – |
| C[C@H](NC(=O)[C@@H](C)NC(=O)N1CCN(C(=O)OC(C)(C)C)CC1)C(=O)NN(CC(N)=O)C(=O)/C=C/C(=O)N(Cc1cccc2ccccc12)Cc1cccc2ccccc12 | 68 | 5 | – | – |
| C[C@H](NC(=O)[C@@H](C)NC(=O)N1CCOCC1)C(=O)NN(CC(N)=O)C(=O)[C@H]1O[C@H]1C(=O)N(Cc1ccccc1)Cc1ccccc1 | – | – | Not Active | Not Active |
| CC(C)(C)OC(=O)NN(CC(N)=O)C(=O)/C=C/C(=O)NCc1ccccc1 | – | – | Not Active | Not Active |
| C[C@H](NC(=O)[C@H](C)NC(=O)N1CCCCC1)C(=O)NN(CC(N)=O)C(=O)/C=C/C(=O)N(Cc1cccc2ccccc12)Cc1cccc2ccccc12 (relative stereo) | 57 | 8 | – | – |
| C[C@H](NC(=O)[C@@H](C)NC(=O)N1CCNCC1)C(=O)NN(CC(N)=O)C(=O)/C=C/C(=O)N(Cc1cccc2ccccc12)Cc1cccc2ccccc12 (relative stereo) | 70 | 2.6 | – | – |
| CC(NC(=O)N1CCCCC1)C(=O)N[C@@H](C)C(=O)NN(CC(N)=O)C(=O)[C@H]1O[C@@H]1C(=O)N(Cc1ccccc1)Cc1ccccc1 (single isomer, unassigned) | 72 | 12 | – | – |
| CC(NC(=O)N1CCCCC1)C(=O)N[C@@H](C)C(=O)NN(CC(N)=O)C(=O)[C@H]1O[C@@H]1C(=O)NCc1cccc2ccccc12 (single isomer, unassigned) | 160 | 8.5 | – | – |
| CC(NC(=O)N1CCN(C(=O)OC(C)(C)C)CC1)C(=O)N[C@@H](C)C(=O)NN(CC(N)=O)C(=O)[C@H]1O[C@@H]1C(=O)N(Cc1ccccc1)Cc1ccccc1 (single isomer, unassigned) | 80 | 270 | – | – |
| CCOC(=O)[C@H]1O[C@@H]1C(=O)N(CC(N)=O)NC(=O)[C@H](C)NC(=O)C(C)NC(=O)N1CCCCC1 (single isomer, unassigned) | 220 | 30 | – | – |
| CC(NC(=O)N1CCOCC1)C(=O)N[C@@H](C)C(=O)NN(CC(N)=O)C(=O)[C@H]1O[C@@H]1C(=O)NCc1cccc2ccccc12 (single isomer, unassigned) | 60 | 6 | – | – |
| CC(NC(=O)N1CCOCC1)C(=O)N[C@@H](C)C(=O)NN(CC(N)=O)C(=O)[C@H]1O[C@@H]1C(=O)N(Cc1ccccc1)Cc1ccccc1 (single isomer, unassigned) | 90 | 1.7 | – | – |
| CC(NC(=O)N1CCNCC1)C(=O)N[C@@H](C)C(=O)NN(CC(N)=O)C(=O)[C@H]1O[C@@H]1C(=O)N(Cc1ccccc1)Cc1ccccc1 (single isomer, unassigned) | 150 | 11 | – | – |
